# Only some compounds are listed: those with a hit (about 1.8% of all), similar ones and a draw of the others.
# Ecoli rRNA inh: selective bacterial rRNA inhibition in E. coli. GFP signal change (wild-type ribosome), % (test concentration not listed). E. coli WT GFP vs humanized-ribosome RFP mutants, fluorescence, 24 h; active compounds read low; DMSO median 0, no signal -100. AID 720706. 1.6% of 350,000 active;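 active = significant combined selectivity score with lowered wild-type GFP, culture density cut under 30%, mutant RFP and density less affected; inactive = any of these conditions unmet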
# MT1-MMP act inh: MT1-MMP (human) activation inhibition. 0.061% of 360,000 active. GFP/RFP ratio change, % at 20 µM. HT1080 RFP-PRO-GFP cells, GFP/RFP ratio fluorescence, overnight; percent of plate control window, DMSO zero. AID 651647;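 active = GFP/RFP ratio change of at least 30% with cell ATP level not reduced by more than half and red fluorescence within 50% of control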
#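 Read-out: GFP/RFP fluorescence ratio; Test system: RFP-PRO-GFP reporter HT1080 cells; Compound dosing: single-point 20 µM compound, 1% DMSO; Times: overnight compound exposure at 37 °C.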
# DAGLB inh: blocks human DAGLB lipase activity | HEK293T DAGLB membrane lysate, EnzChek fluorogenic substrate | inhibition, % at 5.17 µM | 0.059% of 340,000 active | AID 504411; in the data active = inhibition above about 34%;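 note: 0% = enzyme with vehicle and 100% = wells lacking enzyme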
# Target sequence (Q8NCG7 whole entry, looked up): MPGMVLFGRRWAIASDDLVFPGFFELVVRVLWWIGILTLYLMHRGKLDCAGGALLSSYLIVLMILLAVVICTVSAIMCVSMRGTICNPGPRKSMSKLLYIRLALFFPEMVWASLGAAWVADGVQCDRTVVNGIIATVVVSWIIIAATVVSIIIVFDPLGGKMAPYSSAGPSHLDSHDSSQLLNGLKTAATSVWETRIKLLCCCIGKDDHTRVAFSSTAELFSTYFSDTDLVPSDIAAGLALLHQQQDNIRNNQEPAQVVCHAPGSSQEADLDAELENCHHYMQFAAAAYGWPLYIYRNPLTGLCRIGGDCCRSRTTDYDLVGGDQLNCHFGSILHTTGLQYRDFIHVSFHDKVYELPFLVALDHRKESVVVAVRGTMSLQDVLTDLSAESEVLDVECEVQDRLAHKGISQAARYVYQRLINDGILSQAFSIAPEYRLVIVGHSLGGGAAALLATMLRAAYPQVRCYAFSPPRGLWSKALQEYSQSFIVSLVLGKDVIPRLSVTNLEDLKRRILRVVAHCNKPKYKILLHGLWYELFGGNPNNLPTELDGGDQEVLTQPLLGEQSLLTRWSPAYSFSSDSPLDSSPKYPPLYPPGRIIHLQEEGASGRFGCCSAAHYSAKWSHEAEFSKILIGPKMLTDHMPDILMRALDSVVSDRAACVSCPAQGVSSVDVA
# hiPSC survival: increases survival of single human iPS cells | hiPSC single-cell survival, ATPlite luminescence; 100% = ROCK inhibitor wells, 0% = DMSO | survival enhancement, % at 20 µM | 0.044% of 360,000 active | AID 602274; in the data active = survival enhancement above about 18%;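 note: cells exposed to compounds for 16 hours before the ATP read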
# Cneo AK release: Cryptococcus neoformans lysis via adenylate kinase release. AID 651654. C. neoformans lysis, adenylate kinase release luminescence, 4 h; normalised: neutral wells 0, clomiphene wells 100. 0.2% of 360,000 active. lysis activity, % at 15 µM;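 active = mean lysis activity across replicates of at least 80%, whatever share of replicates individually reach that level; inactive = mean lysis activity below 80%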
#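 Schedule: static 4 h at 37 °C with compound, 1 h detection; system: C. neoformans cells; benchmarks: Clomiphene as positive control; buffer or medium: fresh YPD medium; measure: luminescence rise reflecting yeast cell lysis; measured by: luminescent adenylate kinase detection reagent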
# SKN-1 block: blocks SKN-1 activity in C. elegans; 0.49% of 360,000 active; C. elegans VP596 Pgst-4::GFP/RFP ratio, acrylamide-induced, 24 h; inhibition, % at 21.8 µM;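 active = interference check ratio from 0.5 to 1.5 plus GFP to RFP signal ratio inhibition reaching or exceeding a fixed threshold, cut at about 30% in these data, passing the limit was not always enough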
# The depositor's hits bear a star; nt = no result shown.
SMILES,Ecoli rRNA inh,MT1-MMP act inh,DAGLB inh,hiPSC survival,Cneo AK release,SKN-1 block
O=C(C[C@H]1CC[C@H]2[C@@H](COC[C@@H](O)CN2C(=O)Nc2cc(Cl)cc(Cl)c2)O1)N1CCOCC1,-27*,nt,nt,nt,-3,nt
CSc1ccc(C(=O)NCC2CCN(C(=O)C(=O)c3cc4ccccc4o3)CC2)cc1,-14*,nt,nt,nt,nt,nt
CCOc1ccc(NC(=S)N=Nc2c(O)[nH]c3ccccc23)cc1,-11,14,9,0,nt,0
COc1ccccc1C1CN(c2ccc(F)cc2F)N=C1c1cccs1 (stereo not drawn),nt,-8,-7,0,0,44*
CC(C)NC(=O)Nc1ccc2c(c1)C(=O)N([C@H](C)CO)C[C@@H](C)[C@H](CN(C)C(=O)C1CCCCC1)OCCCC[C@H](C)O2,1,nt,nt,nt,nt,nt
CCCNC(=O)N1C[C@H](O)COC[C@H]2O[C@H](CC(=O)N3CCN(C)CC3)CC[C@@H]21,17,nt,nt,nt,118*,nt
O=C(/C=C/c1ccccc1)Nc1nc(-c2ccncc2)cs1,13,0,1,5,-4,-9
Oc1ccccc1C=NNC(=S)NC1CC2C=CC1C2 (stereo not drawn),-57,4,4,6,27,9
Cc1ccc(C(=O)NN2C(=O)/C(=C/c3cn(C)c4ccccc34)SC2=S)cc1,15,-113,-6,2,nt,62
CC(C)CC#Cc1ccc2c(c1)O[C@H](CN(C)C(=O)C1CCC1)[C@@H](C)CN([C@@H](C)CO)S2(=O)=O,-14,nt,nt,nt,109*,nt
Nc1ccc2c(c1)C(=O)c1ccc(N)cc1-2,-15,9,9,-4,0,18
CCC1NC(=O)c2ccccc2N1c1cccc(Cl)c1 (stereo not drawn),-45*,8,-1,2,-1,9
CO[C@H]1CN(C)C(=O)c2cc(NC(=O)C3CCC3)ccc2OC[C@@H](C)N(C(=O)CN(C)C)C[C@@H]1C,2,nt,nt,nt,6,nt
COc1ccc(NC(=S)NNC(=S)Nc2cccc(C(F)(F)F)c2)cc1,-24*,4,5,0,-4,1
C[C@@H]1CN([C@H](C)CO)C(=O)c2cc(NC(=O)Nc3cccc4ccccc34)ccc2O[C@@H](C)CCCCO[C@@H]1CN(C)C(=O)NC1CCCCC1,-3,nt,nt,nt,-2,nt
Cc1n(Cc2ccccc2)c2ccccc2[n+]1Cc1ccccc1,-34*,1,-1,0,-7,7
CC(C)[C@H](NC(=O)c1ccccc1Cl)C(=O)OCC(=O)NC(=O)NCc1ccco1,0,-1,0,0,-2,-9
COc1cc2ccccc2cc1C(=O)Nc1nccs1,-16,-5,-4,-2,-4,58*
CC(C)c1ccc(/C=C/C(=O)Nc2nc3ccc([N+](=O)[O-])cc3s2)cc1,nt,-1,3,-2,12,-33
O=C(c1cc(COc2ccc(F)cc2Cl)on1)N1CCSCC1,-37*,0,0,1,-8,0
CCOCCN1CCN(C2c3ccccc3CSc3ccccc32)CC1 (stereo not drawn),-25*,1,-5,0,1,-1
Cn1ncc2c(NCCc3ccccc3)nc(Cl)nc21,-25,1,-2,1,0,35*
Cc1cc(N2CCN(C(c3ccnc4ccccc34)c3nnnn3-c3c(C)cccc3C)CC2)c2ccccc2n1 (stereo not drawn),-26*,-3,nt,-1,nt,-3
NC(=O)C1CCN(C2=C(NS(=O)(=O)c3ccccc3)C(=O)c3ccccc3C2=O)CC1,1,5,4,0,nt,7
O=C(Nc1nc2cc3c(cc2s1)OCCO3)C1=COCCO1,-7,1,-5,-1,-20,-3
COCCNC(=O)c1ccc(-c2ccc(OC)cc2C)c2ccoc12,-14,0,nt,1,0,36*
CC=Cc1ccc2n(c1=O)C[C@H]1[C@H](CO)[C@@H](C(=O)N(C)C)N(CC3CCOCC3)[C@@H]21 (mixture of isomers),-1,nt,nt,nt,-1,nt
